# Assay: Cytotoxicity assay on MRC-5 fibroblasts
# Assay type: cell-based
# Conditions: human, MRC-5SV2 cells
# Method in brief: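 MRC-5SV2 cells grown in MEM with L-glutamine, NaHCO3 and 5% hiFBS, seeded at 15,000 cells/well. Four-fold dilutions of test compound were added, with a highest in-test concentration of 64 μM. Cells were exposed for 72 h at 37 °C and 5% CO2, then incubated with resazurin for 4 h and read by fluorescence. CC50 was calculated from ≥2 independent experiments in duplicate.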
compound,measurement,value
CC[n+]1c(-c2ccccc2)c2cc(N/N=N/c3cccc(C(=N)N)c3)ccc2c2ccc(N)cc21 [isometamidium],CC50 at 72 h,22.7 µM

# — publication PMC9111543 (International Journal for Parasitology: Drugs and Drug …, 2022)
